Laboratory results: ChEMBL document CHEMBL3351751, “Tricyclic pyrazoles part 7. Discovery of potent and selective dihydrothienocyclopentapyrazole derived CB2 ligands” (Eur J Med Chem, 2014)
Active and inactive are the calls of the source. The calls are words filed in the database; no cut-off is given here.

Key:
[1] = biological target: Cannabinoid receptor 2 (Homo sapiens) (UniProt P34972); test: Inhibition of CB2 receptor in HL60 cells assessed as inhibition of ERK1/2 phosphorylation after 15 mins by Western blotting analysis; assay type: cell-based; conditions: HL-60
Cannabinoid receptor 1 = Cannabinoid receptor 1 (Mus musculus, UniProt P47746); test: Displacement of [3H]-CP55940 from CD1 mouse brain (minus cerebellum) CB1 receptor by liquid scintillation counting; assay type: tissue-based
Summary of the method: (§1)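 Male CD1 mouse tissue homogenised in ice-cold TME buffer (50 mM Tris–HCl, 1 mM EDTA, 3.0 mM MgCl2, pH 7.4); membranes (30–80 µg protein) incubated with 0.5–1 nM [3H]-CP-55,940, 1 h, 30 °C, with 5 mg/mL fatty acid-free BSA. Non-specific binding with 1 µM CP-55,940. GF/C filtration. Triplicate, ≥5 independent experiments; IC50 by sigmoid fit converted to Ki.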

Mus musculus = species: Mus musculus; test: Selectivity ratio of Ki for CD1 mouse brain (minus cerebellum) CB1 receptor to Ki for CD1 mouse spleen CB2 receptor; assay type: tissue-based
Cannabinoid receptor 2 = Cannabinoid receptor 2 (Mus musculus, UniProt P47936); test: Displacement of [3H]-CP55940 from CD1 mouse spleen CB2 receptor by liquid scintillation counting; summary of the method: as §1
Sequence of Cannabinoid receptor 2 (P47936 whole entry): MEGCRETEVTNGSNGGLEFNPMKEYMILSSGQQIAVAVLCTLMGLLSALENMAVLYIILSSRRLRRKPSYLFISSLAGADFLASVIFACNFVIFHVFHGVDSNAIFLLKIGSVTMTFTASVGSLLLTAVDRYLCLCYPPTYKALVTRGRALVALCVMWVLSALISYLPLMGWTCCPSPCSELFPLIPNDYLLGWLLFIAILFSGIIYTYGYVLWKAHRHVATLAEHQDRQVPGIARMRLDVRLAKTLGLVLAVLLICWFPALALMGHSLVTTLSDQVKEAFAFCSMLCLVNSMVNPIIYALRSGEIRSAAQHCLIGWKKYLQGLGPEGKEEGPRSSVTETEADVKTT

Sequence of Cannabinoid receptor 1 (P47746 whole entry): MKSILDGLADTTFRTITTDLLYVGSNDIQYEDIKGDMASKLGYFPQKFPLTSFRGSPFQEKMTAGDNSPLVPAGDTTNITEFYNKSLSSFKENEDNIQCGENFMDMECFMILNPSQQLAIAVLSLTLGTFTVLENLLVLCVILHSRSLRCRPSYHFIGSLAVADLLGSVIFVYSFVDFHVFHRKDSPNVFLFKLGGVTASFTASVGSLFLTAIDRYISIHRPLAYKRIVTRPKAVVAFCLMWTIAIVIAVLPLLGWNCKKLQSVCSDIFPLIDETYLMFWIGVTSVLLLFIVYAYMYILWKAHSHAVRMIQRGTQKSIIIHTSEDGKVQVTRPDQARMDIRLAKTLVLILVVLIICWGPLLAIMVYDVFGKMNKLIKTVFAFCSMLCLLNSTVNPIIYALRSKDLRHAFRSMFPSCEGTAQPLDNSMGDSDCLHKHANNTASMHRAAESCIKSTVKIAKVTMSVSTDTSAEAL
Sequence of Cannabinoid receptor 2 (Homo sapiens) (P34972 whole entry): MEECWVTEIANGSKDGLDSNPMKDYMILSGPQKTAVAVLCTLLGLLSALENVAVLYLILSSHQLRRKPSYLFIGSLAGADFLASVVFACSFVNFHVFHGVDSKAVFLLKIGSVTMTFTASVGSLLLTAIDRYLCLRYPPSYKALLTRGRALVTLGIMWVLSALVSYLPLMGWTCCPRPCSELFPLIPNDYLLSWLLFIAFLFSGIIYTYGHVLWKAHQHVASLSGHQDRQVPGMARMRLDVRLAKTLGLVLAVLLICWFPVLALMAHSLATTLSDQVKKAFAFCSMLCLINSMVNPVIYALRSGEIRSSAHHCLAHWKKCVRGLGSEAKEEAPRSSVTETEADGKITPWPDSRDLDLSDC

Cc1cc2c(s1)Cc1c(C(=O)NN3CCCCC3)nn(-c3ccc(Cl)cc3Cl)c1-2
inhibition [1]: Active
Ki (Cannabinoid receptor 1): 440 nM
Ratio Ki (Mus musculus): 191
Ki (Cannabinoid receptor 2): 2.3 nM

Cc1csc2c1-c1c(c(C(=O)NN3CCCC3)nn1-c1ccc(Cl)cc1Cl)C2
inhibition [1]: Active
Ki (Cannabinoid receptor 1): 4730 nM
Ratio Ki (Mus musculus): 5.8
Ki (Cannabinoid receptor 2): 817 nM

Cc1ccc(Cn2nc(C(=O)NC3CCCCC3)c3c2-c2c(C)csc2C3)cc1
inhibition [1]: Active
Ki (Cannabinoid receptor 1): 1980 nM
Ratio Ki (Mus musculus): 10.4
Ki (Cannabinoid receptor 2): 191 nM

Cc1cc2c(s1)Cc1c(C(=O)NC3C[C@@H](C)CC[C@@H]3C(C)C)nn(-c3ccc(Cl)cc3Cl)c1-2 (stereo partly specified)
inhibition [1]: Active
Ki (Cannabinoid receptor 1): 6.5 nM
Ratio Ki (Mus musculus): 1.3
Ki (Cannabinoid receptor 2): 5.1 nM

Cc1ccc(Cn2nc(C(=O)NC3C(C)(C)C4CC[C@@]3(C)C4)c3c2-c2c(C)csc2C3)cc1 (stereo partly specified)
inhibition [1]: Active
Ki (Cannabinoid receptor 1): 420 nM
Ratio Ki (Mus musculus): 175
Ki (Cannabinoid receptor 2): 2.4 nM

Cc1csc2c1-c1c(c(C(=O)NN3CCCCC3)nn1-c1ccc(Cl)cc1Cl)C2
inhibition [1]: Active
Ki (Cannabinoid receptor 1): 3920 nM
Ratio Ki (Mus musculus): 6.8
Ki (Cannabinoid receptor 2): 578 nM

Cc1cc2c(s1)Cc1c(C(=O)NC3CCCCC3)nn(-c3ccc(Cl)cc3Cl)c1-2
inhibition [1]: Active
Ki (Cannabinoid receptor 1): 447 nM
Ratio Ki (Mus musculus): 62.1
Ki (Cannabinoid receptor 2): 7.2 nM

Cc1csc2c1-c1c(c(C(=O)NC3CCCCC3)nn1-c1ccc(Cl)cc1Cl)C2
inhibition [1]: Active
Ki (Cannabinoid receptor 1): 3080 nM
Ratio Ki (Mus musculus): 6.1
Ki (Cannabinoid receptor 2): 501 nM

Cc1csc2c1-c1c(c(C(=O)NN3CCOCC3)nn1-c1ccc(Cl)cc1Cl)C2
inhibition [1]: Active
Ki (Cannabinoid receptor 1): 4700 nM
Ratio Ki (Mus musculus): 6.3
Ki (Cannabinoid receptor 2): 747 nM

Cc1ccc(Cn2nc(C(=O)NC3C[C@@H](C)CC[C@@H]3C(C)C)c3c2-c2c(C)csc2C3)cc1 (stereo partly specified)
inhibition [1]: Active
Ki (Cannabinoid receptor 1): 160 nM
Ratio Ki (Mus musculus): 59.3
Ki (Cannabinoid receptor 2): 2.7 nM

Cc1ccc(Cn2nc(C(=O)NN3CCOCC3)c3c2-c2c(C)csc2C3)cc1
inhibition [1]: Active
Ki (Cannabinoid receptor 1): 4500 nM
Ratio Ki (Mus musculus): 2.6
Ki (Cannabinoid receptor 2): 1760 nM

Cc1cc2c(s1)Cc1c(C(=O)NN3CCCC3)nn(-c3ccc(Cl)cc3Cl)c1-2
inhibition [1]: Active
Ki (Cannabinoid receptor 1): 1390 nM
Ratio Ki (Mus musculus): 36.2
Ki (Cannabinoid receptor 2): 38.3 nM

Cc1ccc(Cn2nc(C(=O)NN3CCCCCC3)c3c2-c2c(C)csc2C3)cc1
inhibition [1]: Active
Ki (Cannabinoid receptor 1): 1280 nM
Ratio Ki (Mus musculus): 18.5
Ki (Cannabinoid receptor 2): 69 nM

Cc1csc2c1-c1c(c(C(=O)NN3CCCCCC3)nn1-c1ccc(Cl)cc1Cl)C2
inhibition [1]: Active
Ki (Cannabinoid receptor 1): 3800 nM
Ratio Ki (Mus musculus): 11.8
Ki (Cannabinoid receptor 2): 321 nM

Cc1csc2c1-c1c(c(C(=O)NC3C[C@@H](C)CC[C@@H]3C(C)C)nn1-c1ccc(Cl)cc1Cl)C2 (stereo partly specified)
inhibition [1]: Active
Ki (Cannabinoid receptor 1): 3260 nM
Ratio Ki (Mus musculus): 486
Ki (Cannabinoid receptor 2): 6.7 nM

Cc1ccc(Cn2nc(C(=O)NN3CCCC3)c3c2-c2c(C)csc2C3)cc1
inhibition [1]: Active
Ki (Cannabinoid receptor 1): 4500 nM
Ratio Ki (Mus musculus): 8.7
Ki (Cannabinoid receptor 2): 515 nM

Cc1csc2c1-c1c(c(C(=O)NC3C(C)(C)C4CC[C@@]3(C)C4)nn1-c1ccc(Cl)cc1Cl)C2 (stereo partly specified)
inhibition [1]: Active
Ki (Cannabinoid receptor 1): 2240 nM
Ratio Ki (Mus musculus): 424
Ki (Cannabinoid receptor 2): 5.3 nM

Cc1c(C(=O)c2cccc3ccccc23)c2cccc3c2n1[C@H](CN1CCOCC1)CO3
inhibition [1]: Active

Cc1ccc(Cn2nc(C(=O)NN3CCCCC3)c3c2-c2c(C)csc2C3)cc1
inhibition [1]: Active
Ki (Cannabinoid receptor 1): 377 nM
Ratio Ki (Mus musculus): 3
Ki (Cannabinoid receptor 2): 125 nM

Cc1ccc(Cn2nc(C(=O)NC3C[C@@H](C)CC[C@@H]3C(C)C)c3c2-c2cc(C)sc2C3)cc1 (stereo partly specified)
inhibition [1]: Active
Ki (Cannabinoid receptor 1): 180 nM
Ratio Ki (Mus musculus): 37.5
Ki (Cannabinoid receptor 2): 4.8 nM

Cc1cc2c(s1)Cc1c(C(=O)NN3CCCCCC3)nn(-c3ccc(Cl)cc3Cl)c1-2
inhibition [1]: Active
Ki (Cannabinoid receptor 1): 442 nM
Ratio Ki (Mus musculus): 402
Ki (Cannabinoid receptor 2): 1.1 nM
